The text below walks through data of ChEMBL document CHEMBL1151684, “Synthesis and antitumoral activity of novel 3-(2-substituted-1,3,4-oxadiazol-5-yl) and 3-(5-substituted-1,2,4-triazol-3-yl) beta-carboline derivatives” (2008).

Type in all cases: functional
For one assay, the system named is K562. Kind of assay: Growth inhibition of human K-562 cells after 48 hrs by sulforhodamine B assay. The settings on record: K562, 48 h. In outline:
(§1)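 Sulforhodamine B colorimetric assay following the NCI standard protocol, with doxorubicin as positive control. Each compound was tested at four concentrations in 10-fold dilutions (0.25 to 250). GI50, the concentration giving 50% growth reduction versus untreated control cells, was derived from dose–response curves.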
For orientation: The SRB assay estimates cell density from bound dye.

Assay [1] can be described thus: Growth inhibition of human NCI-460 cells after 48 hrs by sulforhodamine B assay. The settings on record: NCI-460, 48 h. The method, boiled down:
as §1

The next assay deals with UACC-62. The experiment in a line: Growth inhibition of human UACC-62 cells after 48 hrs by sulforhodamine B assay. The settings on record: UACC-62, 48 h. The method, boiled down: as §1
A further assay relates to MCF7. Kind of assay: Growth inhibition of human MCF7 cells after 48 hrs by sulforhodamine B assay. The settings on record: MCF7, 48 h. In outline:
as §1

A further assay deals with OVCAR. Kind of assay: Growth inhibition of human OVCAR cells after 48 hrs by sulforhodamine B assay. In outline:
as §1

The nature of assay [2]: Growth inhibition of human PCO3 cells after 48 hrs by sulforhodamine B assay. The settings on record: PCO3, 48 h. The method, boiled down:
as §1

Another assay relates to HT-29. Kind of assay: Growth inhibition of human HT-29 cells after 48 hrs by sulforhodamine B assay. The settings on record: HT-29, 48 h. The method, boiled down: as §1
The next assay relates to 786-0. Kind of assay: Growth inhibition of human 786-0 cells after 48 hrs by sulforhodamine B assay. The settings on record: 786-0, 48 h; for CC50: read-out: LC50 (the source's name). In outline: as §1

Usually GI50 stands for the concentration that inhibits growth by half. A higher GI50 goes with less potent growth inhibition. A word on the TGI: it is the concentration giving total growth inhibition. Read a low TGI as more potent growth arrest.

In the case of `Oc1ccc(-c2nc(-c3n[nH]c(=S)[nH]3)cc3c2[nH]c2ccccc23)cc1`, the GI50 in the assay with K562 was > 100 µM; in assay [1], 6.69 µM; in the assay on UACC-62, 10.6 µM; with MCF7, 19.8 µM; with OVCAR, 6.41 µM; in assay [2], 0.5 µM. Further, the GI50 in the assay with HT-29 was determined as 46.2 µM; in the assay on 786-0 it was 0.17 µM. In addition, the TGI in the assay on K562 is > 100 µM; in assay [1], > 100 µM; in the assay with UACC-62, > 100 µM; in the assay with MCF7, > 100 µM; in the assay with OVCAR it was > 100 µM; in assay [2], 40.7 µM. The values for the TGI with HT-29 and in the assay on 786-0 were > 100 µM and 23.8 µM, respectively. In addition, the LC50 (concentration killing 50% of cells) in assay [2] was > 100 µM. In the assay with 786-0, the CC50 was > 100 µM.
`CN(C)c1ccc(-c2nc(-c3n[nH]c(=S)n3N)cc3c2[nH]c2ccccc23)cc1`: the 50% growth inhibitory concentration (GI50) is > 100 µM with K562; 0.2 µM in assay [1]; 50.4 µM in the assay on UACC-62; > 100 µM with MCF7; > 100 µM in the assay on OVCAR; > 100 µM in assay [2]. Moreover, the results for the 50% growth inhibitory concentration (GI50) in the assay with HT-29 and in the assay with 786-0 were > 100 µM and 0.97 µM, respectively. In addition, the TGI was > 100 µM in the assay with K562; 71.8 µM in assay [1]; > 100 µM in the assay on UACC-62; > 100 µM in the assay on MCF7; > 100 µM with OVCAR; > 100 µM in assay [2]. The results for the TGI in the assay with HT-29 and in the assay on 786-0 were > 100 µM and 80 µM, respectively. Moreover, the LC50 (concentration for 50% net cell kill) in assay [1] was > 100 µM. Also, the CC50 in the assay with 786-0 was > 100 µM.
